Experimental data reported in ChEMBL document CHEMBL4052683, “The discovery of benzoxazine sulfonamide inhibitors of NaV1.7: Tools that bridge efficacy and target engagement” (Bioorg Med Chem Lett, 2017).

What was measured:
[1] = target: Sodium channel protein type 9 subunit alpha (Rattus norvegicus, UniProt O08562); experiment: Inhibition of rat NaV1.7 by cell based whole cell voltage clamp method
Summary of the method: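 PatchXpress electrophysiology was run with a protocol giving about 20% channel inactivation. At least four concentrations at half-log spacing were applied one at a time, with washout, current recovery and holding voltage reset between each. Data were pooled from at least 10 cells, with 2–3 points per concentration, and fitted with a 4-parameter Hill curve to give one IC50.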

Plasma [2] = experiment: Unbound plasma concentration in C57BL/6 mouse model of formalin-induced nociception behavior at 60 mg/kg, po; type: ADME, organism-based; details: in vivo
Summary of the method: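 The formalin arm received 2% formalin subcutaneously into the dorsal hind paw, and total phase II licking and lifting was scored. The pruritus arm was dosed 120 min before histamine (8.15mM, intradermal, nape of neck), and scratch bouts were counted over 0-30 min. Unbound plasma concentration was determined at each dose.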

[3] = Ratio of unbound plasma concentration in Sprague-Dawley rat model of formalin-induced nociception behavior at 10 mg/kg, po to IC50 for rat Nav1.7 by whole cell voltage clamp method
Summary of the method: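 Total phase II formalin-induced flinches were scored. Unbound plasma concentration was determined at each dose and related to the rat NaV1.7 IC50.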

Plasma [4] = experiment: Plasma concentration in C57BL/6 mouse model of formalin-induced nociception behavior at 100 mg/kg, po; type: ADME, organism-based; details: in vivo
Summary of the method: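 Male C57BL/6 mice got 30, 60 or 100 mg/kg PO in 30% (w/v) hydroxypropyl β-cyclodextrin in water, pH 10.0 with KOH. Formalin (2%) was injected subcutaneously into the dorsal hind paw, and total phase II paw licking and lifting were scored. Morphine sulfate 3 mg/kg SC served as control. Unbound plasma concentration was divided by the mouse NaV1.7 IC50.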

Chain of Sodium channel protein type 9 subunit alpha (O08562 whole entry): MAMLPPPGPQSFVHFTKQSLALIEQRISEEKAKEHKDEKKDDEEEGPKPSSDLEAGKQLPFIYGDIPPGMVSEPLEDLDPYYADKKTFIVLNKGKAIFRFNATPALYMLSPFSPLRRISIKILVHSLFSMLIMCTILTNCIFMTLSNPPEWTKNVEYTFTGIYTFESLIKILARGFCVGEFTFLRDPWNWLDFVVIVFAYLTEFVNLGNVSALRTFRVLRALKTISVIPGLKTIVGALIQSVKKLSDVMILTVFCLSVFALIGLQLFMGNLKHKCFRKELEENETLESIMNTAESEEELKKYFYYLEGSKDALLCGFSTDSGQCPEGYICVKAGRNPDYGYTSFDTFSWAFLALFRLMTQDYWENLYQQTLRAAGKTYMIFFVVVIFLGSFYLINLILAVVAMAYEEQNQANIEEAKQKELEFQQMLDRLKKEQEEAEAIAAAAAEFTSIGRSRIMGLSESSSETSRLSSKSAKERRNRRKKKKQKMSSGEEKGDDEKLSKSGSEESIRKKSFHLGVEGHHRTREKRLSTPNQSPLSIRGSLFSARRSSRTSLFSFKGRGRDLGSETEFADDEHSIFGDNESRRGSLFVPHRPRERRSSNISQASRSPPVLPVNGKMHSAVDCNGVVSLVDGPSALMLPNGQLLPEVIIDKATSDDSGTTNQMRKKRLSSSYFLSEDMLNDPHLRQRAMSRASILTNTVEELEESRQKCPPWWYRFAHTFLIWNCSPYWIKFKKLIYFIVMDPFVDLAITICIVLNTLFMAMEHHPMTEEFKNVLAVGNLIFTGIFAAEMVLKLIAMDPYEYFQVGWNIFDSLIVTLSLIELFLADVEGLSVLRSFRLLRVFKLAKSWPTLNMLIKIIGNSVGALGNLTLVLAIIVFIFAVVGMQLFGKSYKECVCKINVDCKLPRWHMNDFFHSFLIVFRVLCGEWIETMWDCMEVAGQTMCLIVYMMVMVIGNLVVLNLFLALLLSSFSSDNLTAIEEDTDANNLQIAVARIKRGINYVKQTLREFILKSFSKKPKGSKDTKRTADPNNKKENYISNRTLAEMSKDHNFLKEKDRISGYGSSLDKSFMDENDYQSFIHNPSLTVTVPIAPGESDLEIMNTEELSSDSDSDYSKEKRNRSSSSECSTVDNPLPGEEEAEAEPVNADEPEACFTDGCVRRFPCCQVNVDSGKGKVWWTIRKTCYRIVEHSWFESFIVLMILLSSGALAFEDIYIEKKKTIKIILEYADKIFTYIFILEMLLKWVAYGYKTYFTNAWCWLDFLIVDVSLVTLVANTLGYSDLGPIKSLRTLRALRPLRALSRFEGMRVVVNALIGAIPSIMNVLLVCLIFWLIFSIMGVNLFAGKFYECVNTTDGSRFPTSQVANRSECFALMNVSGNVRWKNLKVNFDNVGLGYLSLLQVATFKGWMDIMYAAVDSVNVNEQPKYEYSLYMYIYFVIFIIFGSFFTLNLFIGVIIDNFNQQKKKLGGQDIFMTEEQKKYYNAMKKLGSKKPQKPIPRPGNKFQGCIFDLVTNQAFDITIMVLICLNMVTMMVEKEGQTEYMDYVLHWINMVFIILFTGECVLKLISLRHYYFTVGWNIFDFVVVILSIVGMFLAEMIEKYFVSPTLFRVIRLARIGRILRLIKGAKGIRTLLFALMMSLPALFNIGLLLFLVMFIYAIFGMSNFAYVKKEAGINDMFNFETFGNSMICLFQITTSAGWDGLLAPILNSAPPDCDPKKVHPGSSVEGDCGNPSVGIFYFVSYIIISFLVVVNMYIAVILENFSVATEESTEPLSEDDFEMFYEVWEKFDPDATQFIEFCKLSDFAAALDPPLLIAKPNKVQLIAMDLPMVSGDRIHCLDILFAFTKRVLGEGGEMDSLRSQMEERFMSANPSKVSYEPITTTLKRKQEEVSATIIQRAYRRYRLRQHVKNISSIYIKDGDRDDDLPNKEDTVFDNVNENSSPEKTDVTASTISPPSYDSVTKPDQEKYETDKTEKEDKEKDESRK

IC50 [1]: 67 nM
Cp(f) (Plasma [2]): 0.62 µM
concentration (Plasma [4]): 150 µM
Structure (SMILES): N#Cc1cc(C(F)(F)F)ccc1N1CCOc2cc(S(=O)(=O)Nc3nccs3)c(F)cc21
Ratio [3]: 0.5
